Drawing on ChEMBL document CHEMBL1155872, “Molecular features of the prazosin molecule required for activation of Transport-P” (Bioorg Med Chem, 2008), this text covers Activity, inhibition and IC50 for 25 compounds.

Type in all cases: cell-based
In experiment [1] the test system is GT1-1. Description: Activation of [3H]prazosin uptake at transport-P transporter protein in mouse GT1-1 cells at 1 uM relative to control. In outline: (§1)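 GT1-1 GnRH neurones grown in DMEM/Ham's F-12 (1:1) with 10% FBS, plated on poly-D-lysine/laminin-coated wells and used after 2–4 days in culture. Intact cells washed, then incubated 60 min at 37 °C with tracer [³H]prazosin 2 × 10^-10 M plus test compound. Plates iced, washed at 0 °C, solubilised in SDS/NaOH. Radioactivity counted by scintillation and normalised to protein (BCA). Result given as % activation of tracer uptake.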

In experiment [2] the test system is GT1-1. Put plainly: Inhibition of prazosin uptake at transport-P transporter protein in mouse GT1-1 cells at 100 uM relative to desipramine.
Experiment [3] deals with GT1-1. Put plainly: Activation of [3H]prazosin uptake at transport-P transporter protein in mouse GT1-1 cells at 100 uM relative to control. In short, it runs like this: as §1
Experiment [4] concerns GT1-1. Put plainly: Activation of [3H]prazosin uptake at transport-P transporter protein in mouse GT1-1 cells at 10 uM relative to control. In outline: as §1
Experiment [5] in a line: Inhibition of prazosin uptake at transport-P transporter protein in mouse GT1-1 cells. In outline:
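GT1-1 GnRH neurones were grown on poly-D-lysine/laminin and uptake was run on intact cells after 2–4 days. Incubation was 60 min at 37 °C in DMEM/25 mM Hepes/0.5 mM ascorbate, pH 7.4, with [³H]prazosin 2 × 10^-10 M, unlabelled prazosin 10^-6 M and test compound. Cell-associated radioactivity was normalised to protein. IC50 was taken from concentration–response curves, in triplicate, with each experiment done twice.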

One may read the inhibition as the share of the control response that was lost under treatment. A lower inhibition goes with a weak effect. On to `Nc1nc(N2CCN(C(=O)c3ccccc3)CC2)nc2ccccc12`, for which the Activity in the experiment on GT1-1 [1], in the experiment on GT1-1 [3] and in the experiment on GT1-1 [4] was 0% each time. Besides, the inhibition in the experiment with GT1-1 [2] came out at 73%.

In general, IC50 refers to the concentration that gives 50% inhibition. A high value points to a need for much substance. For `COc1cc2nc(N3CCN(c4ccccc4)CC3)nc(N)c2cc1OC`, the Activity with GT1-1 [1] turned out to be 0%; in the experiment with GT1-1 [3] it was 0%; with GT1-1 [4], 13%. The inhibition in the experiment on GT1-1 [2] was 93%. The compound also returned an IC50 in experiment [5] of 5.2 µM.

For `COc1cc2cnc(N3CCN(C(=O)c4ccco4)CC3)nc2cc1OC`, the Activity in the experiment with GT1-1 [1], in the experiment on GT1-1 [3] and with GT1-1 [4] was 0% in each case. The compound also gave an inhibition with GT1-1 [2] of 5%.

For `Nc1nc(N2CCN(C(=O)c3ccco3)CC2)nc2ccccc12`, the Activity in the experiment on GT1-1 [1] amounted to 0%; in the experiment on GT1-1 [3], 22%; in the experiment on GT1-1 [4], 0%. For the same compound, in the experiment on GT1-1 [2], the inhibition came to 64%.

For `COc1cc2nc(N3CCN(C(=O)C4CCCO4)CC3)nc(N)c2cc1OC` (racemic), the Activity in the experiment with GT1-1 [1] stood at 0%; in the experiment with GT1-1 [3], 38%; in the experiment with GT1-1 [4], 0%. The inhibition with GT1-1 [2] was found to be 41%.

Regarding `c1ccc(OCCCN2CCCC2)cc1`, inhibition in experiment [5] was half-maximal at 0.46 µM (IC50).

Turning to `COc1cc2nc(N3CCN(C(=O)c4cccs4)CC3)nc(N)c2cc1OC`, the Activity is 57% in the experiment on GT1-1 [1] and 161% in the experiment on GT1-1 [4].

Take `COc1cc2nc(N3CCN(C(=O)OCc4ccccc4)CC3)nc(N)c2cc1OC`: the Activity in the experiment with GT1-1 [1] worked out at 0%; with GT1-1 [3], 0%; in the experiment on GT1-1 [4], 6%. For the same compound, the inhibition with GT1-1 [2] worked out at 75%.

`COc1cc2nc(N3CCN(C(=O)c4ccccc4)CC3)nc(N)c2cc1OC`: the Activity worked out at 0% in the experiment with GT1-1 [1], 47% in the experiment on GT1-1 [3] and 40% with GT1-1 [4]. Moreover, the inhibition with GT1-1 [2] was 63%.

In the experiment with GT1-1 [1], `COc1cc2nc(N3CCN(C(=O)c4ccco4)CC3)nc(N)c2cc1OC` gave an Activity of 127%.

In the case of `COc1cc2nc(N3CCN(C(=O)c4ccco4)CC3)nc(NC(C)=O)c2cc1OC`, the Activity in the experiment on GT1-1 [1] was determined as 0%; with GT1-1 [3] it was 206%; in the experiment with GT1-1 [4], 35%. Moreover, in the experiment with GT1-1 [2], the inhibition came to 0%.

For `COc1cc2nc(N3CCN(C(=O)c4ccco4)CC3)nc(N3CCOCC3)c2cc1OC`, the Activity in the experiment with GT1-1 [1], in the experiment on GT1-1 [3] and in the experiment on GT1-1 [4] was 0% each time. The same compound came in with an inhibition in the experiment with GT1-1 [2] of 61%. In addition, the IC50 in experiment [5] worked out at 81 µM.

Regarding `Nc1nc(N2CCN(C(=O)c3ccco3)CC2)nc2cc3c(cc12)OCCO3`, the values for the Activity in the experiment on GT1-1 [1], with GT1-1 [3] and with GT1-1 [4] were 0%, 163% and 74%, respectively. In addition, the inhibition in the experiment with GT1-1 [2] is 42%.

Take `COc1cc2nc(N3CCC(C)CC3)nc(N)c2cc1OC`: the Activity worked out at 0% in the experiment on GT1-1 [1], 0% in the experiment on GT1-1 [3] and 13% with GT1-1 [4]. In the experiment on GT1-1 [2], the inhibition is 85%.

Consider `COc1cc2nc(N3CCN(C(=O)C(F)(F)F)CC3)nc(N)c2cc1OC`, for which the figures for the Activity in the experiment with GT1-1 [1], in the experiment on GT1-1 [3] and in the experiment on GT1-1 [4] were 0%, 26% and 0%, respectively. The inhibition in the experiment on GT1-1 [2] amounted to 31%.

As for `CCN(CC)c1nc(N2CCN(C(=O)c3ccco3)CC2)nc2cc(OC)c(OC)cc12`, the Activity with GT1-1 [1], with GT1-1 [3] and with GT1-1 [4] was 0% throughout. The inhibition in the experiment with GT1-1 [2] came to 55%. This compound also came in with an IC50 in experiment [5] of 80 µM.

For the compound `c1cc2c(cc1OCCCCCN1CCCC1)CCCC2`, the IC50 in experiment [5] turned out to be 0.19 µM.

For the compound `COc1cc2nc(N3CCCN(C(=O)c4ccco4)CC3)nc(N)c2cc1OC`, the values for the Activity in the experiment on GT1-1 [1], in the experiment on GT1-1 [3] and with GT1-1 [4] were 0%, 0% and 31%, respectively. The compound further came in with an inhibition in the experiment with GT1-1 [2] of 82%.

For `COc1cc2nc(N3CCN(C(=O)c4ccco4)CC3)nc(O)c2cc1OC`, the Activity with GT1-1 [1], with GT1-1 [3] and in the experiment with GT1-1 [4] was 0% each time. The compound also yielded an inhibition in the experiment with GT1-1 [2] of 0%.

`COc1cc2nc(N3CCN(C(C)=O)CC3)nc(N)c2cc1OC`: the Activity in the experiment with GT1-1 [1] is 0%; with GT1-1 [3] it was 61%; with GT1-1 [4] it was 0%. In the experiment on GT1-1 [2], this compound had an inhibition of 37%.

As for `COc1cc2nc(NCc3ccco3)nc(N)c2cc1OC`, the Activity with GT1-1 [1] was found to be 26%; with GT1-1 [3], 0%; in the experiment with GT1-1 [4], 43%. The compound also showed an inhibition with GT1-1 [2] of 71%.

As for `COc1cc2nc(N3CCN(C(=O)c4ccco4)CC3)nc(Nc3ccccc3)c2cc1OC`, the Activity with GT1-1 [1], with GT1-1 [3] and in the experiment on GT1-1 [4] was 0% in each case. This compound had an inhibition in the experiment on GT1-1 [2] of 80%. For the same compound, in experiment [5], the IC50 worked out at 4.5 µM.

Take `CNc1nc(N2CCN(C(=O)c3ccco3)CC2)nc2cc(OC)c(OC)cc12`: the Activity in the experiment on GT1-1 [1] was found to be 0%; in the experiment with GT1-1 [3], 229%; with GT1-1 [4], 55%. In addition, the inhibition in the experiment on GT1-1 [2] came to 0%.

On to `COc1cc2nc(N3CCN(C(=O)c4ccco4)CC3)nc(NCc3ccccc3)c2cc1OC`, for which the Activity in the experiment with GT1-1 [1], in the experiment with GT1-1 [3] and in the experiment with GT1-1 [4] was 0% each time. This compound came in with an inhibition in the experiment on GT1-1 [2] of 69%. The compound also returned an IC50 in experiment [5] of 5.4 µM.

Take `COc1cc2nc(NCCN3CCCCC3)nc(N)c2cc1OC`: the Activity with GT1-1 [1] was determined as 13%; in the experiment with GT1-1 [3] it was 37%; in the experiment with GT1-1 [4] it was 29%. This compound showed an inhibition in the experiment on GT1-1 [2] of 52%.
